Experimental data taken from ChEMBL document CHEMBL1123566, “Synthesis and cardiac electrophysiological activity of 2- and 3-[(substituted phenyl)alkyl]quinuclidines. Structure-activity relationships” (1987).
“And” between values parts separate entries of the source, which are not always exact repeats. Equal values may be shown once.

What was measured:
Canis familiaris [1] = test: Heart rate was determined by intraduodenal administration of two dosages of 30 mg/kg of compound in anesthetized dogs. Value was reported for experiment 1; assay type: functional, Canis lupus familiaris
Procedure, shortened: (§1)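 Anesthetized dogs; compound given intraduodenally, generally as two doses, the second a cumulative (high) dose. LV functional refractory period and conduction time measured 15, 30 and 45 min after dosing; heart rate and blood pressure measured during nonpacing intervals. Values are % change from control, given per individual animal. Active if FRP or CT prolonged by ≥12%.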

Canis familiaris [2] = test: Heart rate was determined by intraduodenal administration of two dosages of 3 mg/kg of compound in anesthetized dogs. Value was reported for experiment 2; assay type: functional, Canis lupus familiaris; procedure, shortened: as §1
Canis familiaris [3] = test: Conduction time was determined by intraduodenal administration of 10 mg/kg (high dose) of compound in anesthetized dogs. Value was reported for experiment 2; assay type: functional, Canis lupus familiaris; procedure, shortened: as §1
Canis familiaris [4] = test: Conduction time was determined by intraduodenal administration of 30 mg/kg (high dose) of compound in anesthetized dogs. Value was reported for experiment 1; assay type: functional, Canis lupus familiaris; procedure, shortened: as §1
Canis familiaris [5] = test: Conduction time was determined by intraduodenal administration of 3 mg/kg (low dose) of compound in anesthetized dogs. Value was reported for experiment 2; assay type: functional, Canis lupus familiaris; procedure, shortened: as §1
Canis familiaris [6] = test: Conduction time was determined by intraduodenal administration of 10 mg/kg (low dose) of compound in anesthetized dogs. Value was reported for experiment 1; assay type: functional, Canis lupus familiaris; procedure, shortened: as §1
Canis familiaris [7] = test: Heart rate was determined by intraduodenal administration of two dosages of 10 mg/kg of compound in anesthetized dogs. Value was reported for experiment 1; assay type: functional, Canis lupus familiaris; procedure, shortened: as §1
Canis familiaris [8] = test: Heart rate was determined by intraduodenal administration of two dosages of 10 mg/kg of compound in anesthetized dogs. Value was reported for experiment 2; assay type: functional, Canis lupus familiaris; procedure, shortened: as §1
Canis familiaris [9] = test: Left ventricular refractory period was determined by intraduodenal administration of 10 mg/kg (high dose) of compound in anesthetized dogs. Value was reported for experiment 2; assay type: functional, Canis lupus familiaris, Cardiac ventricle
Procedure, shortened: (§2)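 Anesthetized dogs received two intraduodenal doses, the second cumulative (low dose/high dose). Left ventricular FRP and CT were measured 15, 30 and 45 min after dosing. Heart rate and mean blood pressure were taken during nonpacing intervals. Values are percent change from control. The vehicle was 5% dextrose in water/tragacanth. Activity was defined as ≥12% prolongation of FRP or CT.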

Canis familiaris [10] = test: Left ventricular refractory period was determined by intraduodenal administration of 10 mg/kg (low dose) of compound in anesthetized dogs. Value was reported for experiment 1; assay type: functional, Canis lupus familiaris, Cardiac ventricle; procedure, shortened: as §2
Canis familiaris [11] = test: Left ventricular refractory period was determined by intraduodenal administration of 30 mg/kg (high dose) of compound in anesthetized dogs. Value was reported for experiment 1; assay type: functional, Canis lupus familiaris, Cardiac ventricle; procedure, shortened: as §2
Canis familiaris [12] = test: Left ventricular refractory period was determined by intraduodenal administration of 3 mg/kg (low dose) of compound in anesthetized dogs. Value was reported for experiment 2; assay type: functional, Canis lupus familiaris, Cardiac ventricle; procedure, shortened: as §2
Canis familiaris [13] = test: Mean arterial blood pressure was determined by intraduodenal administration of two dosages of 3 mg/kg of compound in anesthetized dogs. Value was reported for experiment 2; assay type: functional, Canis lupus familiaris
Canis familiaris [14] = test: Mean arterial blood pressure was determined by intraduodenal administration of two dosages of 30 mg/kg of compound in anesthetized dogs. Value was reported for experiment 1; assay type: functional, Canis lupus familiaris; procedure, shortened: as §2
Canis familiaris [15] = test: Mean arterial blood pressure was determined by intraduodenal administration of two dosages of 10 mg/kg of compound in anesthetized dogs. Value was reported for experiment 1; assay type: functional, Canis lupus familiaris; procedure, shortened: as §2
Canis familiaris [16] = test: Mean arterial blood pressure was determined by intraduodenal administration of two dosages of 10 mg/kg of compound in anesthetized dogs. Value was reported for experiment 2; assay type: functional, Canis lupus familiaris; procedure, shortened: as §2
Canis familiaris [17] = species on record: Canis familiaris; test: In vitro electrophysiological evaluation in canine cardiac ventricular muscle reported as maximum % change for conduction time(CT) at 0.1-10 uM concentration range; Minimal (<10% decrease or increase in CT).; assay type: functional, Canis lupus familiaris, Muscle tissue
Procedure, shortened: (§3)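 Canine right ventricle and papillary muscle strips in oxygenated Tyrode's solution, fitted with stimulating and recording electrodes. The extra-stimulus conduction-interval method was adapted for in vitro use. FRP and CT were read from a conduction-interval curve before and after various compound concentrations, and expressed as percent change from control. Compounds were taken from 10 mM deionized-water stock into Tyrode's. Each strip was used once as its own control.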

Canis familiaris [18] = species on record: Canis familiaris; test: In vitro electrophysiological evaluation in canine cardiac ventricular muscle reported as % change for the functional refractory period (FRP) at 10 uM at concentration range of 0.1-10 uM; design: species or system Canis lupus familiaris, Muscle tissue; procedure, shortened: as §3
Canis familiaris [19] = species on record: Canis familiaris; test: In vitro electrophysiological evaluation in canine cardiac ventricular muscle reported as % change for conduction time(CT) at 10 uM at 0.1-10 uM concentration range; Minimal (<10% decrease or increase in CT).; assay type: functional, Canis lupus familiaris, Muscle tissue
Canis familiaris [20] = species on record: Canis familiaris; test: In vitro electrophysiological evaluation in canine cardiac ventricular muscle reported as maximum % change for functional refractory period (FRP) at 0.1-10 uM concentration range; concentration at which it occurred is 10 uM.; design: species or system Canis lupus familiaris, Muscle tissue; procedure, shortened: as §3
Canis familiaris [21] = species on record: Canis familiaris; test: In vitro electrophysiological evaluation in canine cardiac Purkinje fibres reported as percent change Vmax at 10 uM at concentration range of 0.1-100 uM; Minimal (<10% decrease or increase in Vmax).; assay type: functional, organism-based; conditions: Canis lupus familiaris, Purkinje fiber
Procedure, shortened: (§4)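 Canine cardiac Purkinje fibres, intracellular microelectrode recording, paced at a basic cycle length of 1 s. APD95 and Vmax read simultaneously. Compound: 10 mM stock in deionized water, diluted into Tyrode's solution, tested over the stated concentration range. Each fibre used once as its own control. Result is % change from control, given at 10 µM or as the maximum with its concentration. M = <10% decrease or an increase in Vmax.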

Canis familiaris [22] = species on record: Canis familiaris; test: In vitro electrophysiological evaluation in canine cardiac Purkinje fibres reported as percent change Vmax at 10 uM at concentration range of 0.1-10 uM; Minimal (<10% decrease or increase in Vmax).; assay type: functional; conditions: Canis lupus familiaris, Purkinje fiber; procedure, shortened: as §4
Canis familiaris [23] = species on record: Canis familiaris; test: In vitro electrophysiological evaluation in canine cardiac Purkinje fibres reported as percent change Vmax at 10 uM at concentration range of 0.1-100 uM.; assay type: functional, organism-based; conditions: Canis lupus familiaris, Purkinje fiber; procedure, shortened: as §4
Canis familiaris [24] = species on record: Canis familiaris; test: In vitro electrophysiological evaluation in canine cardiac occurred is 100 uM.; assay type: functional; conditions: Canis lupus familiaris; Heart
Canis familiaris [25] = species on record: Canis familiaris; test: In vitro electrophysiological evaluation in canine cardiac Purkinje fibres reported as maximum percent change Vmax concentration range of 0.1-100 uM; conduction block; assay type: functional; conditions: Canis lupus familiaris; Purkinje fiber; procedure, shortened: as §4
Canis familiaris [26] = species on record: Canis familiaris; test: In vitro electrophysiological evaluation in canine cardiac Purkinje fibres reported as maximum percent change Vmax concentration range of 0.1-10 uM; Minimal (<10% decrease or increase in Vmax).; assay type: functional; conditions: Canis lupus familiaris; Purkinje fiber; procedure, shortened: as §4
Canis familiaris [27] = species on record: Canis familiaris; test: In vitro electrophysiological activity in canine cardiac occurred is 10 uM.; assay type: functional, Canis lupus familiaris, Heart
Canis familiaris [28] = species on record: Canis familiaris; test: In vitro electrophysiological evaluation in canine cardiac Purkinje fibres reported as % change for action potential duration at a concentration of 10 uM; assay type: functional, Canis lupus familiaris, Purkinje fiber; procedure, shortened: as §4
Canis familiaris [29] = species on record: Canis familiaris; test: In vitro electrophysiological activity in canine cardiac occurred is 100 uM.; assay type: functional, Canis lupus familiaris, Heart
Canis familiaris [30] = species on record: Canis familiaris; test: In vitro electrophysiological evaluation in canine cardiac Purkinje fibres reported as percent change Vmax concentration range of 0.1-100 uM; assay type: functional; conditions: Canis lupus familiaris; Purkinje fiber; procedure, shortened: as §4
Canis familiaris [31] = species on record: Canis familiaris; test: In vitro electrophysiological evaluation in canine cardiac Purkinje fibres reported as percent change Vmax concentration range of 1-100 uM; assay type: functional; conditions: Canis lupus familiaris; Purkinje fiber
Procedure, shortened: (§5)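 Canine cardiac Purkinje fibers, intracellular recording, paced at a basic cycle length of 1 s. APD95 and Vmax are recorded together across cumulative concentrations. Compound is a 10 mM aqueous stock diluted into Tyrode's solution. Each fiber is used once as its own control. Readouts are percent change from control at 10 μM, and the maximum change with the concentration where it occurred.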

Canis familiaris [32] = species on record: Canis familiaris; test: In vitro electrophysiological evaluation in canine cardiac Purkinje fibres reported as maximum percent change Vmax concentration range of 1-100 uM; assay type: functional; conditions: Canis lupus familiaris; Purkinje fiber; procedure, shortened: as §5
Canis familiaris [33] = species on record: Canis familiaris; test: In vitro electrophysiological activity in canine cardiac Purkinje fibres given as maximum % change for action potential duration at 0.1-100 uM concentration; assay type: functional, Canis lupus familiaris, Purkinje fiber
Procedure, shortened: (§6)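 Canine cardiac Purkinje fibres, intracellular recording at 1 s basic cycle length, over cumulative concentration ranges. Compound 10 mM stock in deionized water diluted into Tyrode's. Each fibre used once as its own control. Value is the maximum % change from control in APD at 95% repolarization, with the concentration where it occurred; both values given if a biphasic response (>20% reversal) occurred.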

Canis familiaris [34] = species on record: Canis familiaris; test: In vitro electrophysiological evaluation in canine cardiac Purkinje fibres reported as % change for action potential duration at 1-100 uM concentration range; assay type: functional, Canis lupus familiaris, Purkinje fiber; procedure, shortened: as §5
Canis familiaris [35] = species on record: Canis familiaris; test: In vitro electrophysiological evaluation in canine cardiac Purkinje fibres reported as % change for action potential duration at 0.1-100 uM concentration range; assay type: functional, Canis lupus familiaris, Purkinje fiber; procedure, shortened: as §4
Canis familiaris [36] = species on record: Canis familiaris; test: In vitro electrophysiological activity in canine cardiac Purkinje fibres given as maximum % change for action potential duration at 100 uM concentration; assay type: functional, Canis lupus familiaris, Purkinje fiber; procedure, shortened: as §6
Canis familiaris [37] = species on record: Canis familiaris; test: In vitro electrophysiological activity in canine cardiac Purkinje fibres given as maximum % change for action potential duration at 1 uM concentration; assay type: functional, Canis lupus familiaris, Purkinje fiber; procedure, shortened: as §6

## Cl.O=C1C2CCN(CC2)C1CCCc1ccc(Cl)cc1 (configuration not stated)
Canis familiaris [1]
  HR: -31%
Canis familiaris [2]
  HR: -2%
Canis familiaris [3]
  CT: 13%
Canis familiaris [4]
  CT: 2%
Canis familiaris [5]
  CT: 3%
Canis familiaris [6]
  CT: 0%
Canis familiaris [7]
  HR: -17%
Canis familiaris [8]
  HR: -14%
Canis familiaris [9]
  LV FRP: 9%
Canis familiaris [10]
  LV FRP: 15%
Canis familiaris [11]
  LV FRP: 19%
Canis familiaris [12]
  LV FRP: 5%
Canis familiaris [13]
  Mean blood pressure: 20%
Canis familiaris [14]
  Mean blood pressure: 5%
Canis familiaris [15]
  Mean blood pressure: -4%
Canis familiaris [16]
  Mean blood pressure: 24%
Canis familiaris [17]
  CT: <10%
Canis familiaris [18]
  FRP: 39% and 23%
Canis familiaris [19]
  CT: <10%
Canis familiaris [20]
  FRP: 39% and 23%
Canis familiaris [21]
  Vmax: < 10%
Canis familiaris [22]
  Vmax: < 10%
Canis familiaris [23]
  Vmax: -41%
Canis familiaris [24]
  Vmax: -12%
Canis familiaris [25]
  Vmax: < 10%
Canis familiaris [26]
  Vmax: < 10%
Canis familiaris [27]
  APD95: 6%
Canis familiaris [28]
  APD95: 6%
Canis familiaris [29]
  APD95: -11% and -18%

## CCN(CC)CCCCc1ccc(Cl)cc1
Canis familiaris [30]
  Vmax: < 10%
Canis familiaris [31]
  Vmax: < 10%
Canis familiaris [32]
  Vmax: -57%
Canis familiaris [33]
  APD95: 38% and 27%
Canis familiaris [34]
  APD95: 21%
Canis familiaris [35]
  APD95: 38% and 27%
Canis familiaris [36]
  APD95: -15%
Canis familiaris [37]
  APD95: 25%
